This is an account of results in ChEMBL document CHEMBL4196175, “First SAR Study for Overriding NRAS Mutant Driven Acute Myeloid Leukemia” (J Med Chem, 2018).

Active and inactive are the calls of the source. No cut-off for these calls is given here.

Series [1] has as its system BaF3. Kind of series: Induction of apoptosis in mouse BA/F3 cells expressing NRAS-G12D mutant assessed as increase in cleaved PARP levels at 1 uM after 24 hrs by Western blot analysis. The class given is functional, cell-based. Summed up: (§1)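 Cells treated 24 h with indicated concentrations (1 µM; 5 µM also used in Ba/F3-NRAS-G12D); cleaved PARP, cleaved caspase 3, bcl-2 and MCL1 detected by western blot with actin as loading control.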
In general terms: Immunoblotting shows a protein as a band on a membrane.

Series [2] addresses CYP3A4 (Homo sapiens, UniProt P08684). Kind of series: Inhibition of CYP3A4 (unknown origin) assessed as activity remaining at 10 uM relative to control. It counts as ADME. The following applies: read-out: Activity.
Series [3] has as its system OCI-AML-3. Kind of series: Antileukemic activity against human OCI-AML3 cells harboring NRAS-Q61L mutant xenografted in immunodeficient mouse assessed as tumor volume at 8 mg/kg/day, po qd administered on day 21 post implantation measured on […] (reference value: 100%). It counts as functional.
Series [4] is filed under the species Mus musculus. In words: Inhibition of ACK1/GCK in mouse BA/F3 cells assessed as reduction in NRAS-G12D mutant-mediated cell proliferation after 72 hrs by celltiter-glo assay. It counts as cell-based.
Series [5] relates to OCI-AML-3. In words: Inhibition of anchorage-independent cell growth in human OCI-AML3 cells harboring NRAS Q61L mutant assessed as reduction in colony number at 0.1 to 1 uM after 14 days by iodonitrotetrazolium chloride staining-based soft agar assay. The class given is functional. Put shortly:
(§2)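 OCI-AML3 cells embedded in 0.7% low-melting agar, incubated 2 weeks with compound at 0.1 or 1 µM; colony number and colony size per well measured by automated image analysis; n = 3 per condition, SD, one-way ANOVA.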

Series [6] concerns OCI-AML-3. Kind of series: Inhibition of anchorage-independent cell growth in human OCI-AML3 cells harboring NRAS Q61L mutant assessed as reduction in colony size at 0.1 to 1 uM after 14 days by iodonitrotetrazolium chloride staining-based soft agar assay. The class given is functional. Put shortly:
as §2

Series [7] in a line: Metabolic stability in rat liver microsomes assessed as compound remaining at 1 uM after 30 mins. The class given is ADME, microsome. The following applies: read-out: Stability. A general note: Microsomes from liver hold many membrane-bound enzymes, among them those of drug oxidation.
The nature of series [8]: Metabolic stability in mouse liver microsomes assessed as compound remaining at 1 uM after 30 mins. The class given is ADME, microsome. The following applies: read-out: Stability.
For series [9], the target named is CYP2D6 (Homo sapiens, UniProt P10635). Kind of series: Inhibition of CYP2D6 (unknown origin) assessed as activity remaining at 10 uM relative to control. The following applies: read-out: Activity. The class given is ADME.
The target of series [10] is CYP2C9 (Homo sapiens, UniProt P11712). In words: Inhibition of CYP2C9 (unknown origin) assessed as activity remaining at 10 uM relative to control. The class given is ADME. The following applies: read-out: Activity.
The subject of series [11] is OCI-AML-3. Kind of series: Growth inhibition of human OCI-AML3 cells harboring NRAS-Q61L mutant after 72 hrs by celltiter-glo assay. The class given is functional. The following applies: OCI-AML-3, 72 h.
The subject of series [12] is BaF3. Kind of series: Induction of apoptosis in mouse BA/F3 cells expressing NRAS-G12D mutant assessed as decrease in MCL1 levels at 1 uM after 24 hrs by Western blot analysis. The class given is functional, cell-based. Summed up: as §1
The target of series [13] is T1, Mitogen-activated protein kinase kinase kinase kinase 2 (Homo sapiens, UniProt Q12851).
T1 sequence (Q12851 whole entry): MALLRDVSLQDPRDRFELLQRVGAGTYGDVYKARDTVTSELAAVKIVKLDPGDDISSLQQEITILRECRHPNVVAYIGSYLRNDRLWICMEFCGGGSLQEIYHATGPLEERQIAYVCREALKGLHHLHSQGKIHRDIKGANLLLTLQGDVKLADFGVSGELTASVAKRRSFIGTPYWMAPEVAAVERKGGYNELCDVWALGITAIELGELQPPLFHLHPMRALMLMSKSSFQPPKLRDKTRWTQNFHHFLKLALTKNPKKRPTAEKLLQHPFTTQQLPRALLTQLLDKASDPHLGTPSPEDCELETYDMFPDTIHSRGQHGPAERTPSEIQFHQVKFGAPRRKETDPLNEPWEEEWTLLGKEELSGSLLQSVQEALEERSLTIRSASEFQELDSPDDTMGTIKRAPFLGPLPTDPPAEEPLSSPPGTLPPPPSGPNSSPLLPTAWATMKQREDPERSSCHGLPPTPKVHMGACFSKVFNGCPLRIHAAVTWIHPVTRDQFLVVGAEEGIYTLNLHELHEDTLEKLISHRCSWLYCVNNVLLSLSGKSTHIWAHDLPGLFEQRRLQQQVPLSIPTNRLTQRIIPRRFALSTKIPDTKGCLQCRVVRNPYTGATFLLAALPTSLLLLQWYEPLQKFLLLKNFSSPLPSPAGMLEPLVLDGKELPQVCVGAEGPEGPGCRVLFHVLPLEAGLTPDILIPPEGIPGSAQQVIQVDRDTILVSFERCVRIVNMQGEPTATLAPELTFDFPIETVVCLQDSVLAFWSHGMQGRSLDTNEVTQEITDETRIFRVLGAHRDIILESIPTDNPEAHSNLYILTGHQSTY
In words: Inhibition of GCK (unknown origin) by radiometric biochemical kinase assay.

Series [14] has as its system BaF3. In words: Antileukemic activity against mouse BA/F3 cells harboring NRAS-G12D mutant/luciferase allografted in immunodeficient mouse at 8 mg/kg/day, po qd administered on day 6 post implantation measured on day 20 post implantation by bioluminescence imaging method. The class given is functional, organism-based. Summed up:
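Immunodeficient mice injected via tail vein with Ba/F3-NRAS-G12D/Luc cells, dosed orally once daily (8 or 15 mg/kg/day) or vehicle for 3 weeks, n=4 per cohort; bioluminescence imaged every two days after luciferin 150 mg/kg, quantified by bio-photonic analysis.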

The subject of series [15] is OCI-AML-3. In words: Cell cycle arrest in human OCI-AML3 cells harboring NRAS Q61L mutant assessed as accumulation at G0/G1 phase at 1 uM after 24 hrs by propidium iodide staining based FACS analysis. The class given is functional. Put shortly: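 OCI-AML3 cells treated 24 h at indicated concentrations, including 1 µM; cell-cycle phase distribution measured by flow cytometry after propidium iodide staining.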
In general terms: A flow cytometer gives signals particle by particle.

Series [16] can be described thus: Growth inhibition of parental human U937 cells after 72 hrs by celltiter-glo assay. It counts as cell-based, U-937.
The nature of series [17]: Metabolic stability in dog liver microsomes assessed as compound remaining at 1 uM after 30 mins. It counts as ADME, Canis lupus familiaris, microsome. The following applies: read-out: Stability.
Series [18] addresses Activated CDC42 kinase 1 (Homo sapiens, UniProt Q07912). In words: Inhibition of ACK1 (unknown origin) by radiometric biochemical kinase assay.
Series [19] in a line: Growth inhibition of parental mouse BA/F3 cells after 72 hrs by celltiter-glo assay. The class given is cell-based, BaF3.
Series [20] concerns BaF3. In words: Induction of apoptosis in mouse BA/F3 cells expressing NRAS-G12D mutant assessed as decrease in bcl2 levels at 1 uM after 24 hrs by Western blot analysis. The class given is functional, cell-based. Put shortly: as §1
Series [21] can be described thus: Metabolic stability in human liver microsomes assessed as compound remaining at 1 uM after 30 mins. It counts as ADME, microsome. The following applies: read-out: Stability.
In series [22] the test system is BaF3. Kind of series: Antileukemic activity against mouse BA/F3 cells harboring NRAS-G12D mutant allografted in immunodeficient mouse assessed as median survival time at 8 mg/kg/day, po qd administered on day 6 post implantation (reference value: 23 days). It counts as functional.
Series [23] deals with OCI-AML-3. Kind of series: Growth inhibition of ACK1/GCK knockdown human OCI-AML3 cells harboring NRAS-Q61L mutant at 0.2 uM after 72 hrs by celltiter-glo assay. The class given is functional, cell-based.
Series [24] relates to BaF3. In words: Induction of apoptosis in mouse BA/F3 cells expressing NRAS-G12D mutant assessed as increase in cleaved caspase-3 levels at 1 uM after 24 hrs by Western blot analysis. The class given is functional, cell-based. Summed up: as §1
The target of series [25] is T2, CYP1A2 (Homo sapiens, UniProt P05177).
T2 sequence (P05177 whole entry): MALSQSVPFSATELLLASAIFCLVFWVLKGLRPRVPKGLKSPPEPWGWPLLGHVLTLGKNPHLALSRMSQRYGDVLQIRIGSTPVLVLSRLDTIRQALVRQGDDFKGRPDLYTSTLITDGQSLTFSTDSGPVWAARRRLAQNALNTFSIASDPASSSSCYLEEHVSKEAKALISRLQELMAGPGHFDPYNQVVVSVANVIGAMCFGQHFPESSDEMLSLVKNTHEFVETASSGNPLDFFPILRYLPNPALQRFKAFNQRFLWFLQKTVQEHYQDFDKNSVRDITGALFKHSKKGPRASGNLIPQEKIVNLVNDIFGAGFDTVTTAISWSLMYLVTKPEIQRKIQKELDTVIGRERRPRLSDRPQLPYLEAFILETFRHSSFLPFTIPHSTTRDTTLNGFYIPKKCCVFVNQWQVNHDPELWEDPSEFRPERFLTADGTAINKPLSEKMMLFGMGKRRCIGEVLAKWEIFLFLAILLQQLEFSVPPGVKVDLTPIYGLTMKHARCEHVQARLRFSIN
In words: Inhibition of CYP1A2 (unknown origin) assessed as activity remaining at 10 uM relative to control. The class given is ADME. The following applies: read-out: Activity.

In series [26] the test system is OCI-AML-3. Kind of series: Growth inhibition of ACK1/GCK knockdown human OCI-AML3 cells harboring NRAS-Q61L mutant at 0.5 uM after 72 hrs by celltiter-glo assay. It counts as functional, cell-based.
Series [27] can be described thus: Selectivity index, ratio of GI50 for parental human U937 cells to GI50 for human OCI-AML3 cells harboring NRAS-Q61L mutant. Put shortly: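 Human AML lines OCI-AML3 (NRAS mutant) and U937 (NRAS wild-type) were exposed to inhibitors for 72 h. GI50 is the concentration giving half-maximal growth inhibition, averaged with SD (n = 3, duplicate). The index is the U937 GI50 divided by the OCI-AML3 GI50.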

Activated CDC42 kinase 1, sequence (Q07912 whole entry): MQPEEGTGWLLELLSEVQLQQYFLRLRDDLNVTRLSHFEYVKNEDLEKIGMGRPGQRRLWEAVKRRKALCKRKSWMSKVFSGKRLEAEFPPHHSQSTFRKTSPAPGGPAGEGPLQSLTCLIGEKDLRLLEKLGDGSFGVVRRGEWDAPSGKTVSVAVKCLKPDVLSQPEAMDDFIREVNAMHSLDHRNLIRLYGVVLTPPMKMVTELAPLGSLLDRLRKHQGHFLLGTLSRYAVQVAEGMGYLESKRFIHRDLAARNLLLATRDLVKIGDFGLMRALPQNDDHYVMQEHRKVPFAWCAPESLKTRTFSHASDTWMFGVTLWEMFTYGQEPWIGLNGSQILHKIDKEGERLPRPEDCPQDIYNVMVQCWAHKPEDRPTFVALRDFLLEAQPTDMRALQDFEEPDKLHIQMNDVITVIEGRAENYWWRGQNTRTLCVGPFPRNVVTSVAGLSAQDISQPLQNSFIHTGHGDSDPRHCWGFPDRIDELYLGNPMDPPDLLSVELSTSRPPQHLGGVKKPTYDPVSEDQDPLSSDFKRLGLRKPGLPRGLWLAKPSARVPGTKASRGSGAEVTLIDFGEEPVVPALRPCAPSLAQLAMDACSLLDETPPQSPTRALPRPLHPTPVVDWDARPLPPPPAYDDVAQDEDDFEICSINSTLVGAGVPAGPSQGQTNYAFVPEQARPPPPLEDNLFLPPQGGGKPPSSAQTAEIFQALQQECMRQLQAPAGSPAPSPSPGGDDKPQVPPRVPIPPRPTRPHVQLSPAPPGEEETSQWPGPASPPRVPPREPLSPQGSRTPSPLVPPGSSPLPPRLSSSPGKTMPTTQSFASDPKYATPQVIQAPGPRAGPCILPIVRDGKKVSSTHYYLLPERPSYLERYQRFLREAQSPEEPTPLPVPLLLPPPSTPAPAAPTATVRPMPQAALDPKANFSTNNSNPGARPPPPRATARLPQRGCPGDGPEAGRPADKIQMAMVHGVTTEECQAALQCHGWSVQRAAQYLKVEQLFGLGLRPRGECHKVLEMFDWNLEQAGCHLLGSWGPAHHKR
CYP2D6, sequence (P10635 whole entry): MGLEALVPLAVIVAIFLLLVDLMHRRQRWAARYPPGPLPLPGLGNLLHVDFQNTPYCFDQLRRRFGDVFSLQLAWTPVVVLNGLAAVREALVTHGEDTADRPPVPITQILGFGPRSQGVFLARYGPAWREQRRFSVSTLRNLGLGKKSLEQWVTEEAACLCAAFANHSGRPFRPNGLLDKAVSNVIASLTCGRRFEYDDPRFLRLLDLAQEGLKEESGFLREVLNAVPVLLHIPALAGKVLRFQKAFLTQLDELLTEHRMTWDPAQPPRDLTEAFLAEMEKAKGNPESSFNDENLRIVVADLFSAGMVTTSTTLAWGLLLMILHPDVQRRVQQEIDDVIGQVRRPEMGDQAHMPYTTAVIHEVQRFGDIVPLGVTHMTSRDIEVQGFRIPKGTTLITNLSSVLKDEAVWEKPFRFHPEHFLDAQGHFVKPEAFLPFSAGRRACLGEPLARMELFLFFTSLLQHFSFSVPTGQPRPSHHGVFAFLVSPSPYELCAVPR
CYP2C9, sequence (P11712 whole entry): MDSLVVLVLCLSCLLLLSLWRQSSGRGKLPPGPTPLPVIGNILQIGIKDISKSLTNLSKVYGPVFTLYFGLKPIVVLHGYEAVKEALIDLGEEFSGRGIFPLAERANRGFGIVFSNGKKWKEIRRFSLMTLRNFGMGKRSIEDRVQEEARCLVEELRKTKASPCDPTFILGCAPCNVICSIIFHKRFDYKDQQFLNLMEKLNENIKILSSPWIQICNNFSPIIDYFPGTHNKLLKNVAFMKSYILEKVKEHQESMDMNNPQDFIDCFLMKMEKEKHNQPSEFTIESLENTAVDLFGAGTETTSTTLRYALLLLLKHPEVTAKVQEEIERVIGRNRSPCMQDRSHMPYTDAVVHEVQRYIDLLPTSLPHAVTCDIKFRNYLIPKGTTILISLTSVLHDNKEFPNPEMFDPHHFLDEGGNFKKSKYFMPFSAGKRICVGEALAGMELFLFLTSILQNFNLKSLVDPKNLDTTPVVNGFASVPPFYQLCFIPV
CYP3A4, sequence (P08684 whole entry): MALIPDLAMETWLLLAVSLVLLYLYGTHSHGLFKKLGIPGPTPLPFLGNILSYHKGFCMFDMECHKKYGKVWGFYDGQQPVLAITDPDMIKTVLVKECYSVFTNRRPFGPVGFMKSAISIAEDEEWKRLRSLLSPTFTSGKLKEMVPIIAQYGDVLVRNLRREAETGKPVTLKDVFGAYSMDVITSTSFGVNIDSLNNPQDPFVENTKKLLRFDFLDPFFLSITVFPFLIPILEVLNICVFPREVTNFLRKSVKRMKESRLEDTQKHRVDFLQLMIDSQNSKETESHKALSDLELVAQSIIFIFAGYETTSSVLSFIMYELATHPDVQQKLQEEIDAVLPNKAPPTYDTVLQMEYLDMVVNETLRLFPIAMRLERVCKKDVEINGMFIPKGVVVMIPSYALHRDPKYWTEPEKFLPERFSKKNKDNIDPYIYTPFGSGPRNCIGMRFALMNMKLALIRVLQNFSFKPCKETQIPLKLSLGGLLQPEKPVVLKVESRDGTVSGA

In the case of `Cc1ccc(Nc2ncc3c(n2)N(C)C(=O)N(c2cc(NC(=O)c4cccc(C(F)(F)F)c4)ccc2C)C3)cn1`, the Activity entry in series [1], in series [12], in series [14], in series [15], in series [20] and in [24] was “Active” throughout. Also, the activity at 10 µM in [2] is over 100%; in series [9], 68.4%; in series [10] it was 27%; in series [25], 93.2%. Further, the Activity in [3] is recorded as 53.8%. Moreover, the GI50 (commonly the concentration giving 50% growth inhibition) was determined as 81 nM in series [4] and 219 nM in series [11]. The “growth inhibition (GI)” value in series [5], in [6] and in series [23] was “Active” each time. Further, the remaining at 0.5 h, 1 µM in series [7] came to 84.8%; in series [8], 80.5%; in series [17], 55.3%; in series [21], 78.6%. Also, the IC50 (commonly the midpoint of a concentration-inhibition curve) was determined as 8 nM in series [13] and 25 nM in series [18]. The GI50 at 72 h was found to be 4380 nM in series [16] and 1030 nM in [19]. Besides, the MSD in [22] is 31 days.
Turning to `Cc1ccc(Nc2ncc3c(n2)N(C)C(=O)N(c2cc(NC(=O)c4ccc(C)c(C(F)(F)F)c4)ccc2C)C3)cn1`, the “growth inhibition (GI)” value in series [26] is “Active”. Also, the GI50 turned out to be 387 nM in series [4] and 394 nM in series [11]. For the same compound, the IC50 in [13] is 39 nM; in series [18], 20 nM. The GI50 at 72 h worked out at 19400 nM in series [16] and 870 nM in series [19].
With `Cc1ccc(Nc2ncc3c(n2)N(C)C(=O)N(c2cc(NC(=O)c4ccc(-n5cccc5)c(C(F)(F)F)c4)ccc2C)C3)cn1`, the results for the GI50 in series [4] and in [11] were 69 nM and 267 nM, respectively. Further, the values for the IC50 in series [13] and in [18] were 24 nM and 10 nM, respectively. Moreover, the GI50 at 72 h in series [16] was over 25000 nM; in series [19] it was 317 nM. Besides, in [27], the RatioGI50 came to 100. Besides, the “growth inhibition (GI)” value in series [23] was “Active”.
